Source: PubChem
Only some compounds are listed: those with a hit (about 2.8% of all), similar ones and a draw of the others.
PP1 inh: PP1-alpha phosphatase inhibitors, primary screen, counter-screen for PP5 inhibitor project, biochemical, fluorescence, OMFP substrate, single point; inhibition, % at 6.7 µM; AID 2235, 2010; purified PP1alpha; Serine/threonine-protein phosphatase PP1-alpha catalytic subunit (Homo sapiens), P62136; 320,000 compounds, 0.9% hits;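 active means inhibition above the mean inhibition of all tested compounds plus 3 SD, computed separately for each screening campaign, cut at about 15% in these data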
p-CIP stab down: p/CIP-EGFP fusion destabilizers, primary screen, fluorescence, F442A cells; Q05BA5; 16 h; decrease of EGFP signal, % at 10 µM; 290,000 compounds, 0.01% hits;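 active means EGFP signal decrease of at least 30% at 10 µM or well 3 SD below plate mean, unless failing retest; inactive means the rest, including hits failing retest or dose response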
Target sequence (Q05BA5 1-1403): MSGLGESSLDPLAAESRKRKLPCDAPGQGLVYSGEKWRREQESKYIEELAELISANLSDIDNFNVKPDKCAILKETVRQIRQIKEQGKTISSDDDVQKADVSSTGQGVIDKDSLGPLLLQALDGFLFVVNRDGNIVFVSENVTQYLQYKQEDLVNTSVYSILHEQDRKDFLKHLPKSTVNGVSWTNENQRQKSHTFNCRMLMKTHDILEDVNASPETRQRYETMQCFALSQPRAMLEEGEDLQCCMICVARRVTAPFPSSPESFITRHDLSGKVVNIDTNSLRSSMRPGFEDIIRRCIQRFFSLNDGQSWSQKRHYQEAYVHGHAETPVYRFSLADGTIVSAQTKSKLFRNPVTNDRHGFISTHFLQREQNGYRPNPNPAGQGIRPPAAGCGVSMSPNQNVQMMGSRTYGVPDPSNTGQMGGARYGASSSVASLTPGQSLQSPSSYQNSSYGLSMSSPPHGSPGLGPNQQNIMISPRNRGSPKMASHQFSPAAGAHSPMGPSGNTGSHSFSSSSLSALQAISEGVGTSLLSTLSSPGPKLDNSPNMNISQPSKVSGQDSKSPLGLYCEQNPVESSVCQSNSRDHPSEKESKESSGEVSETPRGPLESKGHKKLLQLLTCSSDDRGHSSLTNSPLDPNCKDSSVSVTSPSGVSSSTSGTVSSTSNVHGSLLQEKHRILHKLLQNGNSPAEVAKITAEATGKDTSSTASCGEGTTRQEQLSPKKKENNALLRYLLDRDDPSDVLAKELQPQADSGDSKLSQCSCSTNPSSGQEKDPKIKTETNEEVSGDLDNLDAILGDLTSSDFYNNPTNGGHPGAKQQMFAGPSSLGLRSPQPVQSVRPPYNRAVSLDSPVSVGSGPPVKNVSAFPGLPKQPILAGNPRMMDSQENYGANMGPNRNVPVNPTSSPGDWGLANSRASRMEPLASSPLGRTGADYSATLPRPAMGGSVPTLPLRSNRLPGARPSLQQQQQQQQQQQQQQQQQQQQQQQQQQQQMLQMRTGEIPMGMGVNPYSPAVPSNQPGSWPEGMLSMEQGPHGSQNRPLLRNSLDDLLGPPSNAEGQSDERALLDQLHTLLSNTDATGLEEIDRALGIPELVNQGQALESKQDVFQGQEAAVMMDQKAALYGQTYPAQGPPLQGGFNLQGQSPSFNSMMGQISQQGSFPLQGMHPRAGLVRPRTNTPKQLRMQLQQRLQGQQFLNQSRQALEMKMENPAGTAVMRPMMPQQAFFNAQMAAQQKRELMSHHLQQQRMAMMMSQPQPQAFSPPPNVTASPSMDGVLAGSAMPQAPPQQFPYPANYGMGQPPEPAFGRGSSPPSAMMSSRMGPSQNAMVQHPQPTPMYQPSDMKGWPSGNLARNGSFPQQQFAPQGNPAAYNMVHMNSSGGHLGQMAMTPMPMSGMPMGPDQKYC
AI-2 QS modul: Vibrio harveyi AI-2 quorum sensing modulators, primary screen, JMH597 strain, luminescence/OD600 ratio; Vibrio harveyi JMH597 AI-2 luminescence/OD600 ratio, 9 h; active compounds read low; strain lacks LuxN and CqsS sensors; 0 = neutral-control median; activity change, % at 7.5 µM; 300,000 compounds, 0.4% hits; AID 2094, 2009; in the data active means activity change below about -75%, passing the limit was not always enough; inconclusive means no clear call, values can overlap the other calls;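 further: luminescence divided by OD600 gain over 9 h not by final OD600 alone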
UBC13 polyUb: UBC13 polyubiquitin chain formation inhibitors, primary screen, biochemical, TR-FRET, uHTS. Ubiquitin-conjugating enzyme E2 N (Homo sapiens), P61088. inhibition, % at 20 µM. 330,000 compounds, 0.47% hits. AID 485273, 2010; in the data active means inhibition above about 45%, passing the limit was not always enough; inconclusive means no clear call, values can overlap the other calls
T cruzi inh: inhibitors of intracellular T. cruzi growth, primary screen, luminescence, NIH3T3 host cells; T. cruzi beta-gal in NIH3T3, 90 h; inhibition, % (concentration not given with the values); 300,000 compounds, 1.4% hits; AID 1885, 2009;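 active means mean inhibition across valid replicates above about 55%, limit read from the data; inconclusive means mean below that limit but half or more replicates reach it; inactive means mean below it, under half of replicates reach it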;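 further: signal also drops with host cell toxicity which is not excluded here; higher percent means less beta-gal luminescence so fewer parasites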
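Assay system: NIH/3T3 fibroblasts plus reporter T. cruzi. Amount: NIH/3T3 cells, 5,000 per well. Buffer or medium: DMEM, 2% fetal bovine serum. Doses: compound pinned at 50 nL/well, DMSO. Schedule: ≥90 h infection period, 3 h prior cell attachment. Signal: luminescent β-galactosidase signal after 60 min lysis. Read-out: parasite load inhibition, %.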
Of the large screens only hits and unclear results are named; the others gave an inactive call.

c1ccc2c(CN3CCN(C4CCCCC4)CC3)c[nH]c2c1	none
CC(C(=O)c1ccc(Cl)cc1Cl)n1cncn1 (configuration not stated)	none
CCOC(=O)c1c(C)n(Cc2ccccc2)c2ccc(OCC(O)CNC(C)(C)C)cc12 (configuration not stated)	none
CC[n+]1c(/C=C/N(C)c2ccccc2)sc2ccc(Cl)cc21	T cruzi inh 65
COc1ccc(-n2c(O)c(C=NCc3ccc4c(c3)OCO4)c(=O)[nH]c2=O)cc1	none
CCCNS(=O)(=O)c1ccc(OCC(=O)N2CCN(C)CC2)cc1	none
c1ccc2c(CNC3CCCCC3)c[nH]c2c1	none
O=C(NCNC(=O)NC1C(=O)NC(=O)N1CO)NC1C(=O)NC(=O)N1CO (configuration not stated)	none (no result: p-CIP stab down, AI-2 QS modul, T cruzi inh)
N/C(=N\[N+](=O)[O-])N/N=C/c1ccc(O)cc1	none
COc1ccccc1C1CC2CCC(C1OC(C)=O)N2Cc1ccccc1 (configuration not stated)	none
ClC1=CCC2CN(CCN3CCCCC3)CC2C1 (configuration not stated)	none
C[C@@]12N[C@@H](Cc3ccccc31)c1ccccc12	none (no result: p-CIP stab down)
O=C(Cn1cnc2sc3c(c2c1=O)CCCC3)NCCC(=O)N1CCC2(CC1)OCCO2	none
CCC1(CC)C(=N)N(C)C(=O)NC1=O	none
Nc1nonc1C(=O)N/N=C/c1ccc([N+](=O)[O-])o1	AI-2 QS modul -84
Cc1cc(-c2ccccc2)cc(-c2ccccc2)[n+]1CCc1ccccc1	T cruzi inh 59 (no result: p-CIP stab down)
CN1CCN(C(=O)COc2ccc(N(C)S(=O)(=O)c3ccc(F)cc3)cc2)CC1	T cruzi inh 79
CCCc1nc2ccc(Br)cc2c(=O)n1-c1ccc([N+](=O)[O-])c(C(F)(F)F)c1	T cruzi inh 56
CC1=CC2/C=C(\C)CCC(O)C(O)/C=C/C(=O)C23C(=O)NC(CC(C)C)C3C1C (configuration not stated)	T cruzi inh 67
CCCCn1c(C)c(C(=O)O)c2cc(OC)c3ccccc3c21	none
Fc1ccc(C[n+]2c(-c3ccccc3)cc(-c3ccccc3)cc2-c2ccccc2)cc1	T cruzi inh 55 (no result: p-CIP stab down)
CCOc1ccc(-c2cc(C)[n+](CCc3ccc(OC)c(OC)c3)c(-c3ccc(OCC)cc3)c2)cc1	none (no result: PP1 inh)
CC(C)(C)C(O)C(Oc1ccc(Cl)cc1)n1cncn1 (configuration not stated)	T cruzi inh 60
COCCOC(=O)c1c(N)n(Cc2ccccc2)c2nc3ccccc3nc12	none
c1ccc2c(CN3CCCCCCC3)c[nH]c2c1	T cruzi inh 70
COC(=O)C1=C(c2ccc(OC)c(OC)c2)C[C@@H]2CC[C@H]1N2C(=O)NCc1ccco1	none (no result: p-CIP stab down, AI-2 QS modul, T cruzi inh)
C=CCn1c(O)c(C=NCCCOc2ccc(CC)cc2)c(=O)[nH]c1=S	none
CCc1nc2ccc(Br)cc2c(=O)n1-c1ccccc1C(F)(F)F	none (no result: p-CIP stab down)
CCOc1ccc(-c2cc(C)[n+](CCO)c(-c3ccc(OCC)cc3)c2)cc1	T cruzi inh 72
Clc1ccc(C[n+]2c(-c3ccccc3)cc(-c3ccccc3)cc2-c2ccccc2)cc1	UBC13 polyUb 47, T cruzi inh 56 (no result: p-CIP stab down)
CN(Cc1c[nH]c2ccccc12)C1CCCCC1	T cruzi inh 82
COC(=O)C1=C(c2ccc(OC)c(OC)c2)C[C@@H]2CC[C@H]1N2C(=O)NC1CC1	none (no result: p-CIP stab down, AI-2 QS modul, T cruzi inh)
Cc1ccsc1C(=O)C1CCCN(Cc2ccc(-n3cccn3)cc2)C1 (configuration not stated)	T cruzi inh 61
Cc1ncc([N+](=O)[O-])n1CCOC(N)=O	none
Cc1ccc(CN2CCCC(C(=O)c3sccc3C)C2)o1 (configuration not stated)	T cruzi inh 66
COc1ccc(OC)c(C(O)C2CCCCN2)c1 (configuration not stated)	none
COc1ccc(NS(=O)(=O)c2ccc(OCC(=O)N3CCN(C)CC3)cc2)cc1Cl	T cruzi inh 58
COc1ccc(CCNC2CCCCC2)cc1OC	none
CN(C)[C@@H]1C(=O)C(C(N)=O)=C(O)[C@@]2(O)C(=O)C3=C(O)c4c(O)cccc4[C@@](C)(O)C3C[C@@H]12 (some centres not stated)	none (no result: p-CIP stab down)
Cc1ccsc1C(=O)C1CCCN(Cc2cnc(N3CCCC3)s2)C1 (configuration not stated)	T cruzi inh 63
O=C(Nc1nc(-c2ccccc2)c(-c2ccccc2)s1)c1ccc(S(=O)(=O)N(CCCl)CCCl)cc1	T cruzi inh 56
CCN[C@@H](C)Cc1cccc(C(F)(F)F)c1	none (no result: PP1 inh, p-CIP stab down, AI-2 QS modul, T cruzi inh)
COC(=O)C1C(O)C(C)C(O)C(C)/C=C\C=C(/C)C(=O)Nc2c(C)c(OC(C)=O)c3c(c2O)C(=O)C(C)=C2OCOC(=C23)/C(C)=C/C(C)(O)C(O)C(C)C1O (configuration not stated)	AI-2 QS modul -150
CN(C)c1ccc(/C=C/C=C/c2sc3ccccc3[n+]2C)cc1	T cruzi inh 71
CC(=O)OC(C)(C)/C=C/C(=O)C(C)(O)C1[C@H](O)C[C@@]2(C)C3CC=C4C(CC[C@@H](O)C4(C)C)[C@]3(CO)C(=O)C[C@]12C (some centres not stated)	T cruzi inh 56
CC(C)[C@H]1C(=O)O[C@H](C(C)C)C(=O)N(C)[C@@H](C(C)C)C(=O)O[C@H](C(C)C)C(=O)N(C)[C@@H](C(C)C)C(=O)O[C@H](C(C)C)C(=O)N1C	T cruzi inh 55
Cc1ccsc1C(=O)C1CCCN(Cc2c(C)nn(C(C)C)c2C)C1 (configuration not stated)	T cruzi inh 62
CC[N+](CC)(CC)CC	none
CCOC(=O)c1c(NC(=O)C(c2ccccc2)c2ccccc2)sc2c1C1CCN2CC1	T cruzi inh 55
CC(C)[C@H]1C(=O)N2CCC[C@H]2[C@]2(O)O[C@](NC(=O)[C@@H]3C=C4c5cccc6[nH]cc(c56)C[C@H]4N(C)C3)(C(C)C)C(=O)N12	none (no result: T cruzi inh)
CN(C)[C@@H]1C(=O)C(C(N)=O)=C(O)[C@@]2(O)C(=O)C3=C(O)c4c(O)ccc(Cl)c4[C@@](C)(O)[C@H]3C[C@@H]12	AI-2 QS modul -111 (no result: UBC13 polyUb)
CC[n+]1c(/C=C/C=C/c2ccc(N(C)C)cc2)sc2ccccc21	AI-2 QS modul inconclusive
N#CC1=C(N)Oc2c(c(=O)sc3ccccc23)C1c1cccnc1 (configuration not stated)	T cruzi inh 77
CCOc1cc2c(cc1OCC)-n1cccc1C(c1cc(OC)ccc1F)NC2 (configuration not stated)	none
Oc1c(Cl)c(Cl)c(Cl)c(Cl)c1Cl	AI-2 QS modul inconclusive (no result: p-CIP stab down)
CSc1ncc(CN2CCCC(C(=O)c3sccc3C)C2)cn1 (configuration not stated)	none
CN1CCN(C(=O)COc2ccc(S(=O)(=O)N(C)Cc3ccccc3)cc2)CC1	T cruzi inh 61
